Measurements collected from several papers.
Lines come from different studies, so protocols differ.
Target: Tyrosine-protein kinase Fes/Fps (FES, Homo sapiens, UniProt P07332)

SMILES | read-out | technique | tested at | remaining binding
O=C(c1ccc(Nc2nccc(-c3cc4ccccc4s3)n2)cc1)N1CCC(N2CCCC2)CC1 | binding | competition with immobilised ligand | 1 µM | 93%
C=CC(=O)N1CCC(C(=O)NCC(=O)N2CCN(c3nc(-c4cnc(N)nc4C(F)F)nc(N4CCOCC4)n3)CC2)CC1 | binding | competition with immobilised ligand | 1 µM | 100%
Cc1c[nH]c2nccc(Oc3c(F)cc(Nc4cc(Cl)nc(N)n4)cc3F)c12 | cell-free assay | competition with immobilised ligand | 0.1 µM | 100%
CN(C)c1ncc(F)c(-c2cnn3ncccc23)n1 | binding |  | 1 µM | 87%
O=C(NCCCN1CCOCC1)c1ccc(Nc2ncc(Cl)c(-c3ccc(Cl)s3)n2)cc1 | binding | competition with immobilised ligand | 1 µM | 62%
CS(=O)(=O)N1CCCC(NC(=O)[C@H](CCC2CCCCC2)NC(=O)c2ccc(CNc3ncnc4c3nnn4-c3ccccc3)cc2)C1 (stereo partly shown) | cell-free assay | competition with immobilised ligand | 0.1 µM | 87%
N[C@H]1CCN(c2nccc(-c3cnn4ncccc34)n2)C1 | binding |  | 1 µM | 100%
CC(C)(O)c1cncc(-c2nc3ccc(F)cc3n2C2CC2)c1 | cell-free assay | competition with immobilised ligand | 1 µM | 100%
CN(c1nccc(-c2cnn3ncccc23)n1)C1CC1 | binding |  | 1 µM | 100%
C[C@@H](c1ccc(-n2cnc3c(N)ncnc32)cc1)N1CCc2nn(C)c(Cc3ccccc3)c2C1=O | binding | competition with immobilised ligand | 0.1 µM | 89%
COc1cnc(Nc2cccc(S(N)(=O)=O)c2)nc1N1CCN(c2ccccc2)CC1 | binding | competition with immobilised ligand | 1 µM | 100%
COc1ncc2cc3ccccc3nc2c1C#N | cell-free assay | competition with immobilised ligand | 5 µM | 100%
FC(F)(F)Oc1cccc(-c2cnc3ccc(-c4ccncc4)nn23)c1 | cell-free assay | competition with immobilised ligand | 5 µM | 84%
Cc1cnn2ncc(-c3ccnc(N(C)C)n3)c2c1 | binding |  | 1 µM | 93%
O=C(O)[C@H]1[C@H](Cn2nnc3ccccc3c2=O)CC[C@@H]1C(=O)c1ccc(OCCC2CCOCC2)cc1 | cell-free assay | competition with immobilised ligand | 1 µM | 100%
O=C(NCC1CCOCC1)c1n[nH]cc1NC(=O)c1c(F)cccc1F | binding | competition with immobilised ligand | 1 µM | 100%
CNC(=O)Nc1ccc2c(c1)[C@@]1(CC2)OC(=O)N(CC(=O)N(Cc2ccc(F)cc2)[C@@H](C)C(F)(F)F)C1=O | cell-free assay | competition with immobilised ligand | 1 µM | 85%
C[C@H]1CCN(c2nccc(-c3cnn4ncccc34)n2)C1 | binding |  | 1 µM | 100%
Cc1cnc(Nc2ccc(C(=O)N3CCC(N4CCCC4)CC3)cc2)nc1-c1cc2ccccc2s1 | binding | competition with immobilised ligand | 1 µM | 52%
COc1ccnn2ncc(-c3ccnc(N(C)C)n3)c12 | binding |  | 1 µM | 75%
Cn1nc(C(=O)NCc2ccc(C(=O)O)cc2)cc1-c1ccc2[nH]ccc2c1 | cell-free assay | competition with immobilised ligand | 0.1 µM | 95%
Nc1ncc2c(n1)-c1c([nH]c3ccc(C#CC4CC4)cc13)CCCC2 | binding | competition with immobilised ligand | 1 µM | 100%
